Reference: article PMC6175367 (Journal of Clinical Pharmacology, 2018)
Structures can show the parent of a compound that is named as a salt.

What was measured:
[1] = dose of up to 200 mg, healthy nonelderly adult male subjects, CPH‐001; cited from earlier work
[2] = Safety evaluation: adverse events, vital signs, weight, ECG, laboratory tests; assay type: in vivo, human
[3] = Plasma pharmacokinetics after multiple oral administrations of imarikiren; assay type: in vivo, human
Procedure, shortened: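 Healthy males (nonelderly 20–45 y, elderly 65–85 y) took test compound or placebo tablets orally once daily for 7 days (80 or 160 mg). Fluids were withheld from 2 h pre-dose to 4 h post-dose. Plasma parent and metabolite were measured by HPLC‑MS/MS, with noncompartmental analysis on actual sampling times. Accumulation = 100 × AUC0‑tau day 7/day 1. Age effect: elderly−nonelderly difference in ln AUC0‑tau and Cmax, day 7, with 90%/95% CI.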

[4] = system: plasma active renin concentration (PRC); assay: Plasma active renin concentration; assay type: in vivo, human
Procedure, shortened: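 Healthy Japanese male volunteers (nonelderly 20‑45 y, elderly 65‑85 y) took test compound or placebo tablets orally once daily for 7 days, 30 min after starting breakfast with 200 mL water. Sodium-matched meals were given. Plasma active renin was measured by immunoradiometric assay at 1 h predose and 1, 2, 4, 6, 12 h postdose on days 1 and 7, 1 h predose on days 2‑6, and 23, 47, 71 h after the last dose.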

[5] = system: plasma angiotensin II concentration (AII); assay: Plasma angiotensin II concentration; assay type: in vivo, human
Procedure, shortened: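 Double-blind, placebo-controlled once-daily oral tablet dosing for 7 days in healthy Japanese men (nonelderly 20‑45 y, elderly 65‑85 y), given 30 min after starting breakfast with 200 mL water, with uniform meals. Plasma angiotensin II was measured by radioimmunoassay at 1 h predose and 1‑12 h postdose on days 1 and 7, predose on days 2‑6, and up to 71 h after the last dose.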

PRA [6] = conditions: ≥5 mg dose, CPH‐001 study; cited from earlier work
[7] = molecular target: T1, plasma renin activity (PRA) (Homo sapiens, UniProt P00797); assay type: in vivo
T1 sequence (P00797 67-406): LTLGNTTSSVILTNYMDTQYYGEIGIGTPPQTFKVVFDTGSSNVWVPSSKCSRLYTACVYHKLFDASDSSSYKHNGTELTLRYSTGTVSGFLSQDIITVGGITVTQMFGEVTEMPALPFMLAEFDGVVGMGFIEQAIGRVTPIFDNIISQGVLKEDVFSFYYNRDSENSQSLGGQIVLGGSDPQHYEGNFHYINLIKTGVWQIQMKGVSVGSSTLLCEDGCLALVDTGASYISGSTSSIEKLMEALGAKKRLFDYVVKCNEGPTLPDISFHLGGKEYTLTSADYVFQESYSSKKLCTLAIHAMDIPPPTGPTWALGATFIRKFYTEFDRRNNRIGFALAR

[8] = single‐dose administration; cited from earlier work
PRA [9] = conditions: aliskiren 300 mg on day 1 and days 4‐10, Japanese and white subjects; cited from earlier work
[10] = imarikiren 80 mg once daily 7 days, elderly (n = 9)
[11] = imarikiren 80 mg once daily 7 days, nonelderly (n = 9)
[12] = imarikiren 80 mg, nonelderly (2 of 9 subjects)
[13] = imarikiren 160 mg once daily 7 days, nonelderly (n = 9)
[14] = imarikiren 80 mg, day 7, Cohort 3 vs Cohort 1
[15] = imarikiren 80 mg, nonelderly, listed as imarikiren
[16] = imarikiren 160 mg, nonelderly, listed as imarikiren

COCCCCn1c(C(=O)N(CC(C)C)[C@@H]2CNC[C@H](C(=O)N3CCOCC3)C2)nc2ccccc21 [Imarikiren, Imarikiren hydrochloride]
Tolerability of single dose [1]: good tolerability | Overall safety and tolerability ([2]; 80 or 160 mg for 7 days nonelderly, 80 mg elderly): safe and well tolerated | Intensity of TEAEs ([2]; all TEAEs, with the exception of moderate urticaria in 1 nonelderly subject (80 mg)): mild in intensity | Changes in ECG parameters ([2]; all cohorts): No obvious changes | Serious TEAEs and deaths ([2]; all cohorts, during the study): no serious TEAEs and no deaths | TEAEs reported, subjects ([2]; all nonelderly subjects who received imarikiren): 22.2% | TEAEs related to the study drug, subjects ([2]; all nonelderly subjects who received imarikiren (3 of 18 subjects)): 16.7% | Subjects with any TEAEs [2, 10]: 3 (33.3) n (%) | TEAE: Alanine aminotransferase increased [2, 10]: 1 (11.1) n (%) | TEAE: Aspartate aminotransferase increased [2, 10]: 1 (11.1) n (%) | TEAE: Blood creatinine phosphokinase increased [2, 10]: 0 n (%) | TEAE: Blood triglycerides increased [2, 10]: 0 n (%) | TEAE: Diarrhea [2, 10]: 1 (11.1) n (%) | TEAE: Eye disorders [2, 10]: 0 n (%) | TEAE: Feeling hot [2, 10]: 0 n (%) | TEAE: Gastrointestinal disorders [2, 10]: 1 (11.1) n (%) | TEAE: General disorders and administration site conditions [2, 10]: 0 n (%) | TEAE: Headache [2, 10]: 1 (11.1) n (%) | TEAE: Investigations [2, 10]: 2 (22.2) n (%) | TEAE: Nervous system disorders [2, 10]: 1 (11.1) n (%) | TEAE: Pruritus [2, 10]: 0 n (%) | TEAE: Skin and subcutaneous tissue disorders [2, 10]: 0 n (%) | TEAE: Urticaria [2, 10]: 0 n (%) | TEAE: Vision blurred [2, 10]: 0 n (%) | TEAE: White blood cell count decreased [2, 10]: 1 (11.1) n (%) | TEAE: White blood cell count increased [2, 10]: 0 n (%) | Subjects with any TEAEs [2, 11]: 2 (22.2) n (%) | TEAE: Alanine aminotransferase increased [2, 11]: 0 n (%) | TEAE: Aspartate aminotransferase increased [2, 11]: 0 n (%) | TEAE: Blood creatinine phosphokinase increased [2, 11]: 0 n (%) | TEAE: Blood triglycerides increased [2, 11]: 0 n (%) | TEAE: Diarrhea [2, 11]: 0 n (%) | TEAE: Eye disorders [2, 11]: 0 n (%) | TEAE: Feeling hot [2, 11]: 1 (11.1) n (%) | TEAE: Gastrointestinal disorders [2, 11]: 0 n (%) | TEAE: General disorders and administration site conditions [2, 11]: 1 (11.1) n (%) | TEAE: Headache [2, 11]: 0 n (%) | TEAE: Investigations [2, 11]: 1 (11.1) n (%) | TEAE: Nervous system disorders [2, 11]: 0 n (%) | TEAE: Pruritus [2, 11]: 1 (11.1) n (%) | TEAE: Skin and subcutaneous tissue disorders [2, 11]: 2 (22.2) n (%) | TEAE: Urticaria [2, 11]: 1 (11.1) n (%) | TEAE: Vision blurred [2, 11]: 0 n (%) | TEAE: White blood cell count decreased [2, 11]: 0 n (%) | TEAE: White blood cell count increased [2, 11]: 1 (11.1) n (%) | TEAEs related to the study drug, subjects ([2]; imarikiren 80 mg, elderly (2 of 9 subjects)): 22.2% | TEAEs reported, subjects ([2]; imarikiren 80 mg, elderly (3 of 9 subjects)): 33.3% | TEAEs related to the study drug, subjects [2, 12]: 22.2% | TEAEs reported, subjects [2, 12]: 22.2% | Subjects with any TEAEs [2, 13]: 2 (22.2) n (%) | TEAE: Alanine aminotransferase increased [2, 13]: 2 (22.2) n (%) | TEAE: Aspartate aminotransferase increased [2, 13]: 0 n (%) | TEAE: Blood creatinine phosphokinase increased [2, 13]: 0 n (%) | TEAE: Blood triglycerides increased [2, 13]: 0 n (%) | TEAE: Diarrhea [2, 13]: 0 n (%) | TEAE: Eye disorders [2, 13]: 0 n (%) | TEAE: Feeling hot [2, 13]: 0 n (%) | TEAE: Gastrointestinal disorders [2, 13]: 0 n (%) | TEAE: General disorders and administration site conditions [2, 13]: 0 n (%) | TEAE: Headache [2, 13]: 0 n (%) | TEAE: Investigations [2, 13]: 2 (22.2) n (%) | TEAE: Nervous system disorders [2, 13]: 0 n (%) | TEAE: Pruritus [2, 13]: 0 n (%) | TEAE: Skin and subcutaneous tissue disorders [2, 13]: 0 n (%) | TEAE: Urticaria [2, 13]: 0 n (%) | TEAE: Vision blurred [2, 13]: 0 n (%) | TEAE: White blood cell count decreased [2, 13]: 0 n (%) | TEAE: White blood cell count increased [2, 13]: 0 n (%) | TEAEs related to the study drug, subjects ([2]; imarikiren 160 mg, nonelderly (1 of 9 subjects)): 11.1% | TEAEs reported, subjects ([2]; imarikiren 160 mg, nonelderly (2 of 9 subjects)): 22.2% | Change in mean blood pressure ([2]; imarikiren groups, day 7 compared with baseline): decrease in mean blood pressure | Tmax ([3]; human, plasma, oral, 160 mg, median time to reach the maximum observed plasma concentration (Tmax), nonelderly subjects, all groups (80 and 160 mg), days 1 and 7): 1 to 2 h | CL/F, mean (SD) ([3]; imarikiren 80 mg oral once daily, elderly, Day 1): 15.2 (4.6) L/hr | CL/F, mean (SD) ([3]; imarikiren 80 mg oral once daily, elderly, Day 7): 14.1 (3.4) L/hr | CL/F, mean (SD) ([3]; imarikiren 80 mg oral once daily, nonelderly, Day 1): 19.6 (3.6) L/hr | CL/F, mean (SD) ([3]; imarikiren 80 mg oral once daily, nonelderly, Day 7): 21.5 (5.6) L/hr | AUC0‐tau higher in elderly than in nonelderly subjects [3, 14]: 52% | Cmax higher in elderly than in nonelderly subjects [3, 14]: 39% | Accumulation index (AUC) percentage (100 × AUC0‐tau day 7/AUC0‐inf day 1), mean (SD) ([3]; imarikiren 80 mg, nonelderly): 94.4 (21.8) % | Accumulation index (t1/2) percentage, mean (SD) ([3]; imarikiren 80 mg, nonelderly): 116.4 (39.1) % | R(AUC), AUC accumulation factor percentage (100 × AUC0‐tau day 7/AUC0‐tau day 1), mean (SD) ([3]; imarikiren 80 mg, nonelderly): 106.4 (22.4) % | Accumulation index (AUC) percentage (100 × AUC0‐tau day 7/AUC0‐inf day 1), mean (SD) [3, 15]: 94.4% | R(AUC), AUC accumulation factor percentage (100 × AUC0‐tau day 7/AUC0‐tau day 1), mean (SD) [3, 15]: 106.4% | CL/F, mean (SD) ([3]; imarikiren 160 mg oral once daily, nonelderly, Day 1): 19.7 (5.1) L/hr | CL/F, mean (SD) ([3]; imarikiren 160 mg oral once daily, nonelderly, Day 7): 17.6 (3.3) L/hr | Accumulation index (AUC) percentage (100 × AUC0‐tau day 7/AUC0‐inf day 1), mean (SD) ([3]; imarikiren 160 mg, nonelderly): 114.2 (30.0) % | Accumulation index (t1/2) percentage, mean (SD) ([3]; imarikiren 160 mg, nonelderly): 119.7 (34.3) % | R(AUC), AUC accumulation factor percentage (100 × AUC0‐tau day 7/AUC0‐tau day 1), mean (SD) ([3]; imarikiren 160 mg, nonelderly): 123.0 (32.6) % | Accumulation index (AUC) percentage (100 × AUC0‐tau day 7/AUC0‐inf day 1), mean (SD) [3, 16]: 114.2% | R(AUC), AUC accumulation factor percentage (100 × AUC0‐tau day 7/AUC0‐tau day 1), mean (SD) [3, 16]: 123.0% | Plasma concentration reached steady state (based on trough concentration) ([3]; multiple oral administration of 80 mg and 160 mg, nonelderly): ≤ 7 days | Change from baseline in PRC, mean (SD) ([4]; imarikiren 80 mg oral once daily, elderly, Day 2 (–1 hr)): 78.3 (72.3) pg/mL | Change from baseline in PRC, mean (SD) ([4]; imarikiren 80 mg oral once daily, elderly, Day 7 (23 hrs)): 154.4 (168.0) pg/mL | Change from baseline in PRC, mean (SD) ([4]; imarikiren 80 mg oral once daily, nonelderly, Day 2 (–1 hr)): 169.3 (140.9) pg/mL | Change from baseline in PRC, mean (SD) ([4]; imarikiren 80 mg oral once daily, nonelderly, Day 7 (23 hrs)): 247.1 (130.1) pg/mL | Change from baseline in PRC, mean (SD) ([4]; imarikiren 160 mg oral once daily, nonelderly, Day 2 (–1 hr)): 129.5 (106.8) pg/mL | Change from baseline in PRC, mean (SD) ([4]; imarikiren 160 mg oral once daily, nonelderly, Day 7 (23 hrs)): 487.3 (264.9) pg/mL | Change from baseline in AII ([5]; 80 mg, elderly, any time): no changes from baseline | Change from baseline in AII ([5]; 160 mg, nonelderly, days 1 through 7): decreased from baseline | Inhibition of PRA after single oral administration (PRA [6]): completely inhibited PRA | Time after the last administration for which inhibition of PRA was maintained ([7]; 80 mg (nonelderly and elderly) and 160 mg (nonelderly), once daily for 7 days): at least 71 hours | PRA inhibition with multiple dosing ([7]; for 7 days, sustained for nearly 3 days after the last administration): complete inhibition | Food effect on the PK [8]: minimal effect

COCCCOc1cc(C[C@@H](C[C@H](N)[C@@H](O)C[C@H](C(=O)NCC(C)(C)C(N)=O)C(C)C)C(C)C)ccc1OC [aliskiren]
PRA inhibition at steady state (PRA [9]): incomplete PRA inhibition
